Assay results gathered from unrelated publications.
Compare with care: the assays were run in different laboratories. pKi: −log10 of the molar value.
SIGMAR1: Sigma non-opioid intracellular receptor 1 (SIGMAR1, Homo sapiens, UniProt Q99720)
SPHK1: Sphingosine kinase 1 (SPHK1, Homo sapiens, UniProt Q9NYA1)
CNR1: Cannabinoid receptor 1 (CNR1, Homo sapiens, UniProt P21554)
HRH4: Histamine H4 receptor (HRH4, Homo sapiens, UniProt Q9H3N8)
PPO3: PPO3 (Agaricus bisporus, UniProt C7FF04)
HTR2A: 5-hydroxytryptamine receptor 2A (HTR2A, Homo sapiens, UniProt P28223)
SLC10A1: Hepatic sodium/bile acid cotransporter (SLC10A1, Homo sapiens, UniProt Q14973)
OPRK1: Kappa-type opioid receptor (OPRK1, Homo sapiens, UniProt P41145)

With `CCCn1nc(C(=O)N2CCCCC2)c2c1CCC(NCc1ccc(N3CCCCC3)cc1)C2` (stereo not shown) the pKi was less than 5.00 (SIGMAR1; ligand displacement; radioligand).
With `COc1ccc2c(ccn2CCCCN2Cc3cc(OC)c(OC)cc3C2)c1` the pKi was 6.72 (SIGMAR1; ligand displacement; radioligand; cell membranes).
With `N=C(N)N1CCC[C@H]1c1nc(-c2ccc(CCC3CCCCC3)c(C(F)(F)F)c2)no1` the pKi was 4.74 (SPHK1; enzyme activity; inhibitor).
The pKi of `CCCn1nc(C(=O)N2CCCCC2)c2c1CCC(N(C)Cc1ccc(F)cc1)C2` (stereo not shown) is reported as less than 5.00 (SIGMAR1; ligand displacement; radioligand).
The pKi of `N=C(N)N1CCC[C@H]1c1nc(-c2ccc(CCc3ccc(C(F)(F)F)cc3)c(C(F)(F)F)c2)no1` is reported as 5.05 (SPHK1; enzyme activity; inhibitor).
With `CCCC[C@H](NC(=O)[C@H](C)c1c(C)[nH]c2ccc(O)cc12)c1ncc(-c2cc3ccccc3nc2OC)[nH]1` the pKi was 5.14 (CNR1; cell-free assay).
For `CCCn1nc(C(=O)N2CCCCC2)c2c1CCC(N1CCc3ccccc3C1)C2` (stereo not shown), the pKi was less than 5.00 (SIGMAR1; ligand displacement; radioligand).
`CCOC(=O)[C@](CC)(CCCS(=O)(=O)CCOCCOCCNC(=O)OC(C)(C)C)NC(=O)c1ccc(C2CC2)c(Cc2ccc(F)cc2)n1` has a pKi of 6.72 (CNR1; ligand displacement; radioligand; cell membranes).
For `CCCn1nc(C(=O)N2CCCCC2)c2c1CCC(NCCc1ccncc1)C2` (stereo not shown), the pKi was less than 5.00 (SIGMAR1; ligand displacement; radioligand).
`CCCCN1CCC(COC(=O)c2ccc(N)c(OCF)c2)CC1` has a pKi of less than 5.00 (HRH4; cell-free assay; radioligand).
`Nc1nc(N)c(N=Nc2ccc([N+](=O)[O-])cc2)c(N)n1` gave a pKi of 5.34 (PPO3; enzyme activity; inhibitor).
With `CC1Cc2ccccc2N1C(=O)NCCCCN(C)[C@@H]1Cc2cccc3[nH]c(=O)n(c23)C1` (mixture of isomers) the pKi was 5.51 (HTR2A; ligand displacement; radioligand).
The pKi of `CCNC(=O)[C@H]1O[C@@H](n2cnc3c(N)nc(NN=CC4CCC=CO4)nc32)[C@H](O)[C@@H]1O` (stereo partly shown) is reported as 8.18 (Adenosine receptor A2a (ADORA2A, Homo sapiens, UniProt P29274); ligand displacement; radioligand).
The pKi of `Cc1nc2n(c(=O)c1CCN1CCC(C(=O)c3ccc(F)cc3)CC1)CCCC2` is reported as 8.52 (HTR2A; ligand displacement; radioligand; cell membranes).
`O[C@H]1[C@H](n2cnc3c(NC(C4CCCCC4)C4CCCCC4)nc(Cl)nc32)[C@H]2C[C@@]2(CF)[C@H]1O` has a pKi of 5.15 (HTR2A; ligand displacement; radioligand).
With `CS(=O)(=O)CCNCc1ccc(-c2ccc3ncnc(Nc4ccc(OCc5cccc(F)c5)c(Cl)c4)c3c2)o1` the pKi was 3.55 (SLC10A1; transporter uptake; inhibitor).
`Cc1nc2n(c(=O)c1CCNCCc1c[nH]c3ccccc13)CCCC2` gave a pKi of less than 5.00 (HTR2A; ligand displacement; radioligand; cell membranes).
`Cc1ccc(C(C)C)cc1NC(=O)COC(=O)/C=C/c1ccccc1O` has a pKi of 5.66 (PPO3; enzyme activity; inhibitor).
For `CNC(=O)[C@@]12C[C@@H]1[C@@H](n1cnc3c(NCc4cccc(Cl)c4)nc(C#Cc4ccccc4)nc31)[C@H](O)[C@@H]2O`, the pKi was less than 5.00 (OPRK1; cell-free assay).
`Nc1nc(N)c(N=Nc2ccc([N+](=O)[O-])cc2)c(Cl)n1` has a pKi of 5.18 (PPO3; enzyme activity; inhibitor).
`O=C1NC(c2ccccc2)(c2ccccc2)C(=O)N1CCCN1CCCCC1` gave a pKi of less than 5.00 (HRH4; ligand displacement; radioligand; cell membranes).
`CCCc1nc2c(C)cc(-c3nc4ccccc4n3C)cc2n1Cc1ccc(-c2ccccc2C(=O)O)cc1` gave a pKi of 4.22 (SLC10A1; transporter uptake; inhibitor).
For `CC[C@H](C)[C@H](NC(=O)[C@H](CCC(=O)O)NC(=O)[C@H](CC(=O)O)NC(=O)CNC(=O)[C@H](CC(C)C)NC(=O)[C@H](CCCNC(=N)N)NC(=O)[C@H](CCC(N)=O)NC(=O)[C@H](CC(C)C)NC(=O)[C@H](CO)NC(=O)[C@H](CCC(N)=O)NC(=O)[C@@H](NC(=O)[C@H](CC(C)C)NC(=O)[C@H](Cc1c[nH]c2ccccc12)NC(=O)[C@@H](NC(=O)[C@H](CCC(=O)O)NC(=O)[C@@H]1CCCN1C(=O)[C@H](CCCNC(=N)N)NC(C)=O)[C@@H](C)CC)[C@@H](C)O)C(=O)N[C@@H](CC(N)=O)C(=O)N[C@@H](C)C(=O)N[C@@H](Cc1ccc(O)cc1)C(=O)N[C@@H](Cc1ccc(O)cc1)C(=O)N[C@@H](C)C(=O)N[C@@H](CCCNC(=N)N)C(N)=O`, the pKi was roughly 5.68 (Bcl-2-like protein 1 (BCL2L1, Homo sapiens, UniProt Q07817); ligand displacement; FP).
`Cc1nc2n(c(=O)c1CCNCCc1c[nH]c3cc(F)ccc13)CCCC2` gave a pKi of 5.71 (HTR2A; ligand displacement; radioligand; cell membranes).
`CCCNc1nc(C#Cc2ccc(Cl)s2)nc2c1ncn2[C@H]1[C@H](O)[C@H](O)[C@]2(C(=O)NC)C[C@H]12` gave a pKi of less than 5.00 (OPRK1; cell-free assay).
With `Cc1ccc(C(C)C)cc1NC(=O)COC(=O)/C=C/c1ccccc1` the pKi was 6.08 (PPO3; enzyme activity; inhibitor).
The pKi of `COc1ccccc1N1CCN(C/C=C/CNC(=O)c2cc3cc(OCCOCCF)ccc3[nH]2)CC1` is reported as less than 5.00 (SIGMAR1; cell-free assay).
The pKi of `CCc1cc(Cl)c(OC)c(C(=O)NC[C@@H]2CCCN2CC)c1O` is reported as less than 6.00 (Vesicular acetylcholine transporter (SLC18A3, Homo sapiens, UniProt Q16572); ligand displacement; radioligand).
`CNC(=O)[C@@]12C[C@@H]1[C@@H](n1cnc3c(NC)nc(C#Cc4ccc(Cl)s4)nc31)[C@H](O)[C@@H]2O` gave a pKi of less than 5.00 (OPRK1; cell-free assay).
`CCCn1nc(C(=O)N2CCCCC2)c2c1CCC(NCC1CCOCC1)C2` (stereo not shown) has a pKi of less than 5.00 (SIGMAR1; ligand displacement; radioligand).
`CNc1nc(C#Cc2ccc(Cl)s2)nc2c1ncn2[C@@H]1O[C@H](C(=O)OC)[C@@H](O)[C@H]1O` has a pKi of less than 5.00 (OPRK1; cell-free assay).
For `Cc1cccc(CN2CCCC(C(=O)NCCc3cccnc3)CC2)n1` (stereo not shown), the pKi was less than 5.00 (OPRK1; cell-free assay).
The pKi of `O[C@@H]1[C@H](O)[C@@H]2C[C@@H]2[C@H]1n1cnc2c(NCCc3ccccc3)nc(C#Cc3ccccc3Cl)nc21` is reported as less than 5.00 (OPRK1; cell-free assay).
The pKi of `CCCn1nc(C(=O)N2CCCCC2)c2c1CCC(N1CCN(Cc3ccc(C#N)cc3)CC1)C2` (stereo not shown) is reported as less than 5.00 (SIGMAR1; ligand displacement; radioligand).
`CNC(=O)[C@@]12C[C@@H]1[C@@H](n1cnc3c(NC4CC4c4ccccc4)nc(C#Cc4ccccc4)nc31)[C@H](O)[C@@H]2O` (mixture of isomers) has a pKi of less than 5.00 (OPRK1; cell-free assay).
`CC(=O)Nc1ccc(N=Nc2c(N)nc(N)nc2N)cc1` gave a pKi of 5.30 (PPO3; enzyme activity; inhibitor).
For `CCNc1nc(C#Cc2ccccc2)nc2c1ncn2[C@H]1[C@H](O)[C@H](O)[C@@H]2C[C@@H]21`, the pKi was less than 5.00 (OPRK1; cell-free assay).
`CN(CCCCNC(=O)c1cc2ccccc2[nH]1)[C@@H]1Cc2cccc3[nH]c(=O)n(c23)C1` has a pKi of 5.84 (HTR2A; ligand displacement; radioligand).
The pKi of `CNC(=O)[C@@]12C[C@@H]1[C@@H](n1cnc3c(NC)nc(C#Cc4ccccc4Cl)nc31)[C@H](O)[C@@H]2O` is reported as less than 5.00 (OPRK1; cell-free assay).
With `COc1ccc(N=Nc2c(N)nc(N)nc2N)cc1` the pKi was 5.12 (PPO3; enzyme activity; inhibitor).
